According to paper PMC12480717 (Scientific Reports, 2025):

Tests used:
Assay in all cases: MIC
Type in all cases: cell-based
Conditions in all cases: broth microdilution, 37 °C, 24 h
S. aureus ATCC 29213 = test system: S. aureus ATCC 29213
In short: (§1)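 Strains were kept in TSB with 25% glycerol at −70 °C and grown aerobically on nutrient agar at 37 °C for 24 h. For MIC, test compound was diluted twofold (1–256 µg/mL) and ~10^6 cells/mL were added, followed by 37 °C for 24 h. MIC was read visually as 99% growth inhibition, with gentamycin as control. For MBC, non-turbid wells were plated on Mueller–Hinton agar for 24 h at 37 °C; MBC was the lowest concentration giving no colonies.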

A. baumannii ATCC 19606 = test system: A. baumannii ATCC 19606
In short: as §1

P. aeruginosa ATCC 27853 = test system: P. aeruginosa ATCC 27853
In short: as §1

- MIC (S. aureus ATCC 29213): 1 µg/mL
- MIC (A. baumannii ATCC 19606): 4 µg/mL
- MIC (P. aeruginosa ATCC 27853): 2 µg/mL
Substance: Gentamycin
